Assay results published in ChEMBL document CHEMBL4033643, “Synthesis and in vitro antitumour activity of crassalactone D, its stereoisomers and novel cinnamic ester derivatives” (Eur J Med Chem, 2017).
Active and inactive are the calls of the source. The rule behind the calls is not given here.

Assays:
MRC5 = assay: Cytotoxicity against human MRC5 cells assessed as reduction in cell viability after 72 hrs by MTT assay; format: cell-based; settings: MRC5, 72 h
HeLa = assay: Cytotoxicity against human HeLa cells assessed as reduction in cell viability after 72 hrs by MTT assay; format: functional, cell-based
MDA-MB-231 = assay: Cytotoxicity against human MDA-MB-231 cells assessed as reduction in cell viability after 72 hrs by MTT assay; format: functional, cell-based; settings: MDA-MB-231, 72 h
MCF7 = assay: Cytotoxicity against human MCF7 cells assessed as reduction in cell viability after 72 hrs by MTT assay; format: functional, cell-based; settings: MCF7, 72 h
Raji = assay: Cytotoxicity against human Raji cells assessed as reduction in cell viability after 72 hrs by MTT assay; format: functional, cell-based
Jurkat = assay: Cytotoxicity against human Jurkat cells assessed as reduction in cell viability after 72 hrs by MTT assay; format: functional, cell-based
HL-60 = assay: Cytotoxicity against human HL60 cells assessed as reduction in cell viability after 72 hrs by MTT assay; format: functional, cell-based; settings: HL-60, 72 h
K562 [1] = assay: Cytotoxicity against human K562 cells assessed as reduction in cell viability after 72 hrs by MTT assay; format: functional, cell-based; settings: K562, 72 h
A549 = assay: Cytotoxicity against human A549 cells assessed as reduction in cell viability after 72 hrs by MTT assay; format: functional, cell-based; settings: A549, 72 h
K562 [2] = assay: Cell cycle arrest in human K562 cells assessed as accumulation at sub G1 phase at IC50 after 72 hrs by propidium iodide staining based flow cytometry (reference value: 1.48%); format: functional
K562 [3] = assay: Cell cycle arrest in human K562 cells assessed as accumulation at G0/G1 phase at IC50 after 72 hrs by propidium iodide staining based flow cytometry (reference value: 38.48%); format: functional
K562 [4] = assay: Cell cycle arrest in human K562 cells assessed as accumulation at S phase at IC50 after 72 hrs by propidium iodide staining based flow cytometry (reference value: 41.03%); format: functional
K562 [5] = assay: Cell cycle arrest in human K562 cells assessed as accumulation at G2/M phase at IC50 after 72 hrs by propidium iodide staining based flow cytometry (reference value: 19.01%); format: functional
K562 [6] = assay: Induction of apoptosis in human K562 cells assessed as specific apoptosis by Annexin V-FITC/propidium iodide staining based flow cytometry; format: functional; design: concentration or dose not given beside the values
K562 [7] = assay: Induction of apoptosis in human K562 cells assessed as specific necrosis by Annexin V-FITC/propidium iodide staining based flow cytometry; format: functional; design: concentration or dose not given beside the values
K562 [8] = assay: Induction of apoptosis in human K562 cells assessed as decrease in Bcl-2 expression level by Western blot analysis; format: functional, cell-based
In short: (§1)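 Western blot of treated K562 cells for Bcl-2, Bax, activated caspase 3 and cleaved PARP (85 kDa fragment). Blots developed by ECL, with band expression quantified by densitometry against an untreated control sample.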

K562 [9] = assay: Induction of apoptosis in human K562 cells assessed as increase in Bax expression level by Western blot analysis; format: functional, cell-based; in short: as §1
K562 [10] = assay: Induction of apoptosis in human K562 cells assessed as increase in caspase 3 expression level by Western blot analysis; format: functional, cell-based; in short: as §1
K562 [11] = assay: Induction of apoptosis in human K562 cells assessed as increase in cleaved PARP expression level by Western blot analysis; format: functional, cell-based; in short: as §1
K562 [12] = assay: Cell cycle arrest in human K562 cells assessed as total cell levels at G0/G1 phase at IC50 after 72 hrs by propidium iodide staining based flow cytometry (reference value: 39.97%); format: functional
K562 [13] = assay: Cell cycle arrest in human K562 cells assessed as total cell levels at S phase at IC50 after 72 hrs by propidium iodide staining based flow cytometry (reference value: 36.49%); format: functional
K562 [14] = assay: Cell cycle arrest in human K562 cells assessed as total cell levels at G2/M phase at IC50 after 72 hrs by propidium iodide staining based flow cytometry (reference value: 14.31%); format: functional
K562 [15] = assay: Cell cycle arrest in human K562 cells assessed as total cell levels at M4 phase at IC50 after 72 hrs by propidium iodide staining based flow cytometry (reference value: 0.50%); format: functional
K562 [16] = assay: Induction of apoptosis in human K562 cells assessed as gated necrotic cells by Annexin V-FITC/propidium iodide staining based flow cytometry (reference value: 0.24%); format: functional
K562 [17] = assay: Induction of apoptosis in human K562 cells assessed as gated late apoptotic cells by Annexin V-FITC/propidium iodide staining based flow cytometry (reference value: 0.88%); format: functional
K562 [18] = assay: Induction of apoptosis in human K562 cells assessed as gated viable cells by Annexin V-FITC/propidium iodide staining based flow cytometry (reference value: 95.78%); format: functional
K562 [19] = assay: Induction of apoptosis in human K562 cells assessed as gated early apoptotic cells by Annexin V-FITC/propidium iodide staining based flow cytometry (reference value: 3.18%); format: functional
K562 [20] = assay: Induction of apoptosis in human K562 cells assessed as total necrotic cells by Annexin V-FITC/propidium iodide staining based flow cytometry (reference value: 0.23%); format: functional
K562 [21] = assay: Induction of apoptosis in human K562 cells assessed as total late apoptotic cells by Annexin V-FITC/propidium iodide staining based flow cytometry (reference value: 0.77%); format: functional
K562 [22] = assay: Induction of apoptosis in human K562 cells assessed as total viable cells by Annexin V-FITC/propidium iodide staining based flow cytometry (reference value: 92.45%); format: functional
K562 [23] = assay: Induction of apoptosis in human K562 cells assessed as total early apoptotic cells by Annexin V-FITC/propidium iodide staining based flow cytometry (reference value: 3.07%); format: functional

SMILES | IC50 (MRC5) [µM] | IC50 (HeLa) [µM] | IC50 (MDA-MB-231) [µM] | IC50 (MCF7) [µM] | IC50 (Raji) [µM] | IC50 (Jurkat) [µM] | IC50 (HL-60) [µM] | IC50 (K562 [1]) [µM] | IC50 (A549) [µM] | Activity (K562 [2]) [%] | Activity (K562 [3]) [%] | Activity (K562 [4]) [%] | Activity (K562 [5]) [%] | Activity (K562 [6]) [%] | Activity (K562 [7]) [%] | Activity (K562 [8]) | Activity (K562 [9]) | Activity (K562 [12]) [%] | Activity (K562 [13]) [%] | Activity (K562 [14]) [%] | other results
O=C1C=C[C@]2(C[C@H](OC(=O)/C=C/c3ccc([N+](=O)[O-])cc3)[C@@H](c3ccccc3)O2)O1 | > 100 | 2.22 | > 100 | 8.58 | > 100 | 31.2 | 2.24 | 5.64 | 45.4 | 2.13 | 48.17 | 28.04 | 21.66 | 0.75 | 3.4 | inactive | Active | 43.62 | 25.39 | 20.35 | Activity (K562 [10]): inactive; Activity (K562 [11]): inactive; Activity (K562 [15]): 1.93%; Activity (K562 [16]): 0.72%; Activity (K562 [17]): 0.87%; Activity (K562 [18]): 94.55%; Activity (K562 [19]): 3.86%; Activity (K562 [20]): 0.71%; Activity (K562 [21]): 0.85%; Activity (K562 [22]): 92.65%; Activity (K562 [23]): 3.78%
O=C1C=C[C@@]2(C[C@H](OC(=O)/C=C/c3ccc(F)cc3)[C@H](c3ccccc3)O2)O1 | > 100 | 8.45 | 7.54 | 2.31 | 5.37 | 4.63 | 1.02 | 5.36 | 1.17 | 3.99 | 37.01 | 30.34 | 28.66 | 18.71 | 1.22 | Active | inactive | 34.22 | 28.54 | 26.5 | Activity (K562 [10]): Active; Activity (K562 [11]): Active; Activity (K562 [15]): 3.69%; Activity (K562 [16]): 2.81%; Activity (K562 [17]): 1.51%; Activity (K562 [18]): 75.24%; Activity (K562 [19]): 20.44%; Activity (K562 [20]): 1.57%; Activity (K562 [21]): 0.75%; Activity (K562 [22]): 70.05%; Activity (K562 [23]): 10%
O=C1C=C[C@]2(C[C@H](OC(=O)/C=C/c3ccc(F)cc3)[C@H](c3ccccc3)O2)O1 | > 100 | 12 | 1.02 | 15.6 | 17.3 | 15.4 | 12 | 9.05 | 1.21 | 14.87 | 23.2 | 37.11 | 24.82 | 85.69 | 3.78 | Active | Active | 19.29 | 31.52 | 29.05 | Activity (K562 [15]): 4.05%; Activity (K562 [16]): 0.36%; Activity (K562 [17]): 2.62%; Activity (K562 [18]): 13.78%; Activity (K562 [19]): 83.24%; Activity (K562 [20]): 0.23%; Activity (K562 [21]): 1.7%; Activity (K562 [22]): 2.45%; Activity (K562 [23]): 60.46%
O=C1C=C[C@]2(C[C@H](OC(=O)/C=C/c3ccc(F)cc3)[C@@H](c3ccccc3)O2)O1 | > 100 | 6.12 | > 100 | 9.65 | 34.1 | 15.6 | 24.1 | 8.45 | > 100 | 2.02 | 40.27 | 28.31 | 29.4 | 8.05 | 3.28 | inactive | Active | 37.36 | 26.82 | 27.34 | Activity (K562 [15]): 1.87%; Activity (K562 [16]): 0.83%; Activity (K562 [17]): 1.85%; Activity (K562 [18]): 87.45%; Activity (K562 [19]): 9.86%; Activity (K562 [20]): 0.78%; Activity (K562 [21]): 1.73%; Activity (K562 [22]): 81.7%; Activity (K562 [23]): 9.21%
O=C1C=C[C@@]2(C[C@H](OC(=O)/C=C/c3ccc(F)cc3)[C@@H](c3ccccc3)O2)O1 | > 100 | 2.21 | > 100 | 21.5 | 55.4 | 22.2 | 4.48 | 1.05 | 25.5 | 2.61 | 41.18 | 33.71 | 22.5 | 4.02 | 3.58 | Active | Active | 36.51 | 30.81 | 19.95 | Activity (K562 [15]): 2.31%; Activity (K562 [16]): 0.54%; Activity (K562 [17]): 1.38%; Activity (K562 [18]): 91.63%; Activity (K562 [19]): 6.46%; Activity (K562 [20]): 0.52%; Activity (K562 [21]): 1.33%; Activity (K562 [22]): 88.51%; Activity (K562 [23]): 6.24%
O=C1C=C[C@@]2(C[C@H](OC(=O)/C=C/c3ccc([N+](=O)[O-])cc3)[C@@H](c3ccccc3)O2)O1 | > 100 | 9.45 | > 100 | 12.5 | > 100 | 86.5 | 1.32 | 7.45 | 56.2 | 2.93 | 33.85 | 38.08 | 25.14 | 10.54 | 2.18 | inactive | Active | 31.72 | 34.91 | 22.88 | Activity (K562 [15]): 2.67%; Activity (K562 [16]): 1.89%; Activity (K562 [17]): 2.23%; Activity (K562 [18]): 84.01%; Activity (K562 [19]): 11.87%; Activity (K562 [20]): 1.64%; Activity (K562 [21]): 1.94%; Activity (K562 [22]): 73.05%; Activity (K562 [23]): 10.32%
COc1ccc(/C=C/C(=O)O[C@H]2C[C@]3(C=CC(=O)O3)O[C@H]2c2ccccc2)cc1 | > 100 | 12.8 | 2.64 | 11.2 | 8.69 | 14.2 | 8.67 | 12.8 | 1.58 | 3.41 | 41.6 | 27.14 | 27.85 | 2.28 | 3.76 | inactive | Active | 37.38 | 24.97 | 25.02 | Activity (K562 [15]): 3.06%; Activity (K562 [16]): 0.37%; Activity (K562 [17]): 0.78%; Activity (K562 [18]): 93.46%; Activity (K562 [19]): 5.39%; Activity (K562 [20]): 0.36%; Activity (K562 [21]): 0.76%; Activity (K562 [22]): 91.39%; Activity (K562 [23]): 5.27%
